# Most compounds without a hit are left out; they make up all but 4.5% or so of the library.
# AHR activator: human AHR activation; P35869; AHR-responsive luciferase reporter cells, luminescence; activation, % at 5 µM; 320,000 compounds, 2.5% hits; AID 2796; in the data active = activation above about 47%
# NF-kB neuron act: NF-kB expression increase, human neuronal cells | NF-kB reporter expression; stronger effect = higher value | fold change at 12.5 µM | 190,000 compounds, 1.6% hits | AID 1239; in the data active = fold change above about 3.3
# APP 5'UTR act: activates APP 5'UTR luciferase reporter; AID 1276; 190,000 compounds, 1% hits; SH-SY5Y APP 5'UTR luciferase reporter, luminescence; zero percent = DMSO vehicle wells; activation, % at 2 µM;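 active = activation above a set limit, based on mean plus 3 SD of controls, cut at about 140% in these data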
# STAT1 activator: increases IFN-gamma driven STAT1 reporter signal. activation (% of control), % at 5.5 µM. 200,000 compounds, 2.6% hits. NIH 3T3 STAT1-luciferase reporter, luminescence; 100% = IFN-gamma alone, no compound;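 active = activation above the screen-wide mean activation plus 3 SD, cut at about 130% in these data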
# PERK inhibitor: blocks human PERK kinase. Q9NZJ5. CHO PERK-DD fusion, SEAP luminescence translation reporter. inhibition, % at 5.6 µM. 220,000 compounds, 0.17% hits. AID 1416;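 active = inhibition above the mean inhibition of all tested compounds plus 3 SD, set separately per screening campaign, cut at about 2.9% in these data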;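 note: PERK kinase domain activated by AP20187 dimerizer at 100 nM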
# Target sequence (Q9NZJ5 whole entry, looked up, the tested form may be a part): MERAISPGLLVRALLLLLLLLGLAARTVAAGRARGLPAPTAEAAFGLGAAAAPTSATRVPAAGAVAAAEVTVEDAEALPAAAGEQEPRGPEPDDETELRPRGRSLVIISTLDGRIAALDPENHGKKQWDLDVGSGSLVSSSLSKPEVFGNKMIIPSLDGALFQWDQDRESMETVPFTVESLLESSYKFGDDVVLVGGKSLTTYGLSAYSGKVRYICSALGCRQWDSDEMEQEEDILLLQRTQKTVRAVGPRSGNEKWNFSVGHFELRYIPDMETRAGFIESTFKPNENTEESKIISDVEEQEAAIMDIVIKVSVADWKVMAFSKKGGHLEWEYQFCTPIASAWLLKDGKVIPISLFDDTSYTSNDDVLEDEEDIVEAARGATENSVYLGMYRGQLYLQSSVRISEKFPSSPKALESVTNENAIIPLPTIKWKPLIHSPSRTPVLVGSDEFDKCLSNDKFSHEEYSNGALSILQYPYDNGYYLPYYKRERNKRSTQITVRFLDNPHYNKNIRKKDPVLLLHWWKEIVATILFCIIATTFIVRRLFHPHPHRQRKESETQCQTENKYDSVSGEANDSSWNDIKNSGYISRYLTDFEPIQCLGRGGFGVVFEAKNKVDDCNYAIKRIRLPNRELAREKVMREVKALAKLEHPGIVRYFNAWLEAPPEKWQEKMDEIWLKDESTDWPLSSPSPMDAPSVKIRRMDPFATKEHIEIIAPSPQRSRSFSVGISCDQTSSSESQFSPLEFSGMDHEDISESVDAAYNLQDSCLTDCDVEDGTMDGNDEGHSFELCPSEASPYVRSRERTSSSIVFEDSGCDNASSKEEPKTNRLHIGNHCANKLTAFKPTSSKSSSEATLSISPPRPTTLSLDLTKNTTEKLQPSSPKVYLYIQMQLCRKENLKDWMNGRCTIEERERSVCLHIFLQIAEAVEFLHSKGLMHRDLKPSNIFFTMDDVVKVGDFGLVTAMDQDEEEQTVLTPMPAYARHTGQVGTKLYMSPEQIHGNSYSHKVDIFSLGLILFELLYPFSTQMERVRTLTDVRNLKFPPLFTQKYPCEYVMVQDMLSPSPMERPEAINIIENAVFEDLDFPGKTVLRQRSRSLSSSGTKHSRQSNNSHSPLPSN
# MDM2 E3 inh: inhibitors of human Mdm2 E3 ubiquitin ligase. Q00987. cell-based MDM2 ubiquitination luciferase reporter, 2 h; 0 = plate control, 100 = twice control, blank-subtracted. signal enhancement, % at 5 µM. 210,000 compounds, 0.11% hits. AID 1230;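 active = signal enhancement of 30% or more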;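 note: luminescence tracks abundance of the self-degrading MDM2-luciferase fusion protein; higher signal means inhibition of MDM2 E3 ligase activity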
#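 Assay system: mammalian cells stably expressing self-ubiquitinating, self-degrading MDM2 E3–luciferase fusion. Quantity: 2000 cells in each well. Medium: DMEM culture medium. Compound dosing: single-point 5 µM. Timing: cell settling 4 h, compound treatment 2 h, both 37 °C. Technique: luciferase luminescence. Read-out basis: percent signal gain over controls, blank-subtracted. Benchmarks: plate controls and plate blanks.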
# STAT1 activ conf: STAT1 activation, confirmation assay; 1,200 compounds, 97% hits; NIH 3T3 STAT1-luciferase reporter, IFN-gamma potentiation, luminescence; 100% = IFN-gamma EC80 alone, no compound; activation (% of control), % at 5.7 µM; shares compounds with STAT1 activator;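 active = activation above a set limit carried over from the earlier primary STAT1 screen, cut at about 140% in these data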
# NFkB act STAT1ct: activates NF-kappaB, counter-screen to STAT1 activators. shares compounds with STAT1 activator. HEK293T NF-kB luciferase reporter, TNF-alpha stimulated, luminescence; 100% = TNF-alpha with vehicle only. activation (% of control), % at 5.7 µM. 1,200 compounds, 43% hits. AID 1306;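 active = activation above the mean of solvent-only control wells plus 3 SD, set per campaign, cut at about 130% in these data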;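 note: TNF-alpha given at a submaximal dose yielding about 80% of full reporter signal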
# STAT3 act STAT1c: counter-screen for STAT1 activators: human STAT3 activation | 1,200 compounds, 46% hits | activation (% of control), % at 5.7 µM | shares compounds with STAT1 activator | U3A cells STAT3-luciferase reporter, IL-6, luminescence; cells lack STAT1; 100 = IL-6 alone, no compound effect;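 active = activation above the solvent-only control well mean plus 3 SD, set per plate batch, cut at about 110% in these data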;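 note: higher means more STAT3 reporter activation so hits are non-selective activators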
# A number is an active result; – = inactive; · = not tested or not shown.
SMILES,AHR activator,NF-kB neuron act,APP 5'UTR act,STAT1 activator,PERK inhibitor,MDM2 E3 inh,STAT1 activ conf,NFkB act STAT1ct,STAT3 act STAT1c
O=[N+]([O-])c1ccc2nc(-c3ccc(Cl)cc3)[nH]c2c1,–,–,156.3,155.3,–,–,205.9,–,–
Cc1ccc2c(c1)c(-c1csc(N)n1)c(C)n2C,–,·,·,·,·,·,·,·,·
Cc1cccnc1NC(=S)Nc1ccc(Cl)c(Cl)c1,–,–,–,–,–,–,·,·,·
CC(=O)c1cccc(NC(=O)c2ccco2)c1,–,–,–,–,–,–,·,·,·
O=C(O)/C(=C\c1cccs1)c1ccccc1,–,–,–,–,–,–,·,·,·
O=C(NC(=S)Nc1cnc2ccccc2c1)c1ccccc1,–,3.97,–,155.2,–,–,186.0,–,132.3
c1ccc(-c2noc(-c3ccc4ccccc4c3)n2)cc1,–,–,150,151,–,–,184,–,–
CCC(=O)Nc1ccc2oc(-c3ccccc3Br)nc2c1,–,5.7,–,160,–,–,190,138,–
O=S1(=O)N=C(Nc2nc3c(s2)CCCC3)c2ccccc21,57,6.2,–,152,–,–,194,–,126
Cn1/c(=N/N=C/c2ccccn2)sc2ccccc21,·,5.26,–,152.4,–,–,218.6,142.1,129.5
CCC1(C)Cc2nc3sc(C(=O)O)c(N)c3cc2CO1 (stereo unspecified),–,–,–,–,–,–,·,·,·
NC(N)=Nc1nc(C2COc3ccccc3O2)cs1 (stereo unspecified),–,5,166,164,–,–,202,–,–
O=C(O)c1cccc(Cn2c(Cl)c(/C=N/NC(=O)c3cc4ccccc4cc3O)sc2=O)c1,–,·,·,·,–,–,·,·,·
COc1ccc(CC(=O)NNS(=O)(=O)c2ccc([N+](=O)[O-])cc2)cc1OC,–,·,·,·,·,·,·,·,·
CN(C)c1nc(C(=O)O)nc(N2CCOCC2)n1,–,·,·,·,–,–,·,·,·
CC(=O)Nc1cccc(NC(=O)c2cc3ccccc3o2)c1,–,3.4,–,156,–,–,178,135,–
CC(=O)c1cnc2cc(-c3ccccc3)nn2c1C,–,–,–,170.3,–,–,194.5,–,–
CC(=O)N1CCN(c2ccc(NC(=O)c3ccccc3Cl)cc2)CC1,–,·,·,·,·,·,·,·,·
C/C(=N/NC(=O)c1ccc(C)s1)c1cccc(NC(=O)c2ccoc2C)c1,–,·,·,·,·,·,·,·,·
COc1ccc(-c2nc3ccc([N+](=O)[O-])cc3[nH]2)cc1,–,8.66,160.4,181.9,–,–,251.3,–,–
Cc1ccsc1/C=N\Nc1cn[nH]c(=O)c1Cl,–,–,–,–,–,–,·,·,·
Cc1ccc2nc(NC(=O)c3ccc(Cl)s3)sc2c1,–,5.29,–,152.5,–,–,248.8,137.8,–
Cc1ccc(Nc2n[nH]c(C)c2[N+](=O)[O-])cc1C,–,7.72,209.5,191.0,–,–,239.3,146.9,117.4
Cc1cc(C(=O)CSc2nc3ccccc3[nH]2)c(C)n1Cc1ccco1,–,–,214,165,–,–,209,–,–
Clc1cccc(Cl)c1CSc1cc2c(nn1)-c1ccccc1CC2,–,–,–,–,–,–,·,·,·
SMILES,AHR activator,NF-kB neuron act,APP 5'UTR act,STAT1 activator,PERK inhibitor,MDM2 E3 inh,STAT1 activ conf,NFkB act STAT1ct,STAT3 act STAT1c
Nc1c(Cl)nc(-c2ccccc2)nc1Cl,–,–,–,–,–,–,·,·,·
COc1ccc(NS(=O)(=O)c2cccc(C(=O)NNC(=O)c3ccc(=O)[nH]c3)c2)cc1,–,·,·,·,·,·,·,·,·
O=C(c1cnn2c(C(F)F)cc(-c3ccccc3)nc12)N1CCc2ccccc2C1,–,–,–,–,–,–,·,·,·
N#C/C(=C\c1ccco1)c1nc2ccccc2s1,–,–,138,173,–,–,218,–,142
O=C(Nc1ccc2oc(-c3cccnc3)nc2c1)c1cccnc1,–,–,–,–,–,–,·,·,·
Cc1ccccc1C(=O)N1CCCN(C(=O)c2ccccc2C)CC1,–,–,–,–,–,–,·,·,·
O=c1c2cc(Br)ccc2[nH]c(=S)n1Cc1ccccc1,–,·,·,·,·,·,·,·,·
CCCCC(=O)OCC(=O)c1cc(C)n(-c2c(C)n(C)n(-c3ccccc3)c2=O)c1C,–,–,–,–,–,–,·,·,·
O=C1OC(C(=O)Nc2ccccc2)Cc2ccccc21 (stereo unspecified),–,–,–,–,–,–,·,·,·
Cc1ccc(/C=C(\C#N)C(=O)Nc2ccccn2)o1,–,4.27,–,187.1,–,–,205.2,137.8,111.2
CC(=O)NCCNc1nc2c(-c3cccc(C)c3)nnn2c2ccccc12,–,·,·,·,·,·,·,·,·
Cc1ccc2cc(CCNC(=O)c3cccs3)c(=O)[nH]c2c1C,–,4,–,165,–,·,187,135,–
Cc1nn(-c2ccccn2)c(C)c1Oc1ccccc1O,–,–,–,–,–,–,·,·,·
COc1ccc(/C=C/c2nc3ccccc3n2Cc2ccc(OC)c(OC)c2)cc1,–,6.8,181,184,–,–,183,135,125
Cc1ccc(Nc2nnc(-c3ccccc3N)o2)cc1C,–,·,·,·,–,–,·,·,·
NC(=S)N/N=C/c1ccc(-c2cccc([N+](=O)[O-])c2)o1,–,–,–,–,–,–,·,·,·
N#Cc1c(/N=C/c2cccs2)sc2c1CCCCC2,–,–,148.5,–,–,–,·,·,·
CC(=O)NC12CC3CC(C1)CC(C(=O)OCC(=O)c1ccc4c(c1)OCCO4)(C3)C2,–,–,156,161,–,–,212,–,124
Cc1ccc(C(=O)Nc2nc3ccccc3s2)s1,78.8,4.2,157.2,157.1,–,–,264.1,–,–
Cc1ccc(C(=O)Oc2oc(-c3ccco3)nc2C=Nc2ccc(Cl)cc2)cc1,–,7.65,143.2,166.1,–,–,199.6,139.7,–
O=C(Nc1ccc2nc3ccccc3nc2c1)c1ccccc1,–,3.78,197.9,190.0,–,–,229.9,135.9,–
O=C(O)c1cc(-c2ccccc2)nc2ccccc12,–,–,–,–,–,·,·,·,·
CC1CCc2nc(/C(C#N)=C/c3cccnc3)sc2C1 (stereo unspecified),–,–,168.5,219.5,–,–,286.1,146.0,113.0
Cc1cccc(C)c1NC(=O)CCn1cnc2ccccc2c1=O,–,–,–,–,–,–,·,·,·
O=C(Nc1ccc2oc(-c3ccccc3Cl)nc2c1)c1ncn[nH]1,–,5.1,–,156,–,–,204,–,114
SMILES,AHR activator,NF-kB neuron act,APP 5'UTR act,STAT1 activator,PERK inhibitor,MDM2 E3 inh,STAT1 activ conf,NFkB act STAT1ct,STAT3 act STAT1c
CC(=O)Nc1ccccc1P(=O)(c1ccccc1)c1ccccc1OC(C)=O (stereo unspecified),–,·,·,·,–,–,·,·,·
COc1ccccc1-c1nn2c(-c3ccco3)nnc2s1,–,–,–,172.1,–,–,192.3,137.9,–
Cc1ccc(NC(=O)c2c(C)nc3ccccn23)cc1C,–,3.79,168.4,154.4,–,–,190.7,139.4,–
CC(=O)c1sc(NC(=O)c2ccccc2F)nc1-c1ccccc1,–,–,141,154,–,–,171,–,–
CCOC(=O)CC1COCCN1Cc1cn(C)nc1-c1ccccc1F (stereo unspecified),–,–,–,–,–,–,·,·,·
Clc1cccc(/C=N/Nc2ncnc3ccccc23)c1,–,4.4,·,162,–,–,227,143,134
